The text below walks through data of ChEMBL document CHEMBL1926588, “Sulfur and selenium derivatives of quinazoline and pyrido[2,3-d]pyrimidine: synthesis and study of their potential cytotoxic activity in vitro” (Eur J Med Chem, 2012).

Data set [1] relates to MCF7. Description: Induction of apoptosis in human MCF7 cells assessed as cell death at 10 uM after 4 hrs by TUNEL analysis (reference value: 5.85 +/- 5.21%). The data set is classed as functional.
In data set [2] the test system is MCF7. Description: Induction of apoptosis in human MCF7 cells assessed as cell death at 1 uM after 24 hrs by TUNEL analysis (reference value: 6.12 +/- 1.61%). The data set is classed as functional.
In data set [3] the test system is MCF7. The data set can be described thus: Cell cycle arrest in human MCF7 cells assessed as accumulation at G2/M phase at 15 uM after 4 hrs by propidium iodide staining-based flow cytometric analysis (reference value: 21.60 +/- 5.37%). The data set is classed as functional. In general terms: Flow cytometry measures light scatter and fluorescence of single cells or particles in a stream.

Data set [4] concerns MCF7. Description: Cell cycle arrest in human MCF7 cells assessed as accumulation at subG1 phase at 15 uM after 12 hrs by propidium iodide staining-based flow cytometric analysis (reference value: 2.17 +/- 0.24%). The data set is classed as functional.
Data set [5] relates to MCF7. The data set can be described thus: Cell cycle arrest in human MCF7 cells assessed as accumulation at subG1 phase at 15 uM after 4 hrs by propidium iodide staining-based flow cytometric analysis (reference value: 5.90 +/- 1.36%). The data set is classed as functional.
In data set [6] the test system is MCF7. Description: Cell cycle arrest in human MCF7 cells assessed as accumulation at S phase at 15 uM after 4 hrs by propidium iodide staining-based flow cytometric analysis (reference value: 19.09 +/- 4.54%). It is filed as functional.
Data set [7] has as its system MCF7. Description: Induction of apoptosis in human MCF7 cells assessed as cell death at 20 uM after 24 hrs by TUNEL analysis (reference value: 9.56 +/- 1.38%). The data set is classed as functional.
The subject of data set [8] is MCF7. The data set can be described thus: Induction of apoptosis in human MCF7 cells assessed as cell death at 10 uM after 48 hrs by TUNEL analysis (reference value: 4.23 +/- 1.99%). It is filed as functional.
Data set [9] deals with MCF7. The data set can be described thus: Induction of apoptosis in human MCF7 cells assessed as cell death at 10 uM after 12 hrs by TUNEL analysis (reference value: 6.02 +/- 0.85%). It is filed as functional.
The test system of data set [10] is MCF7. The data set can be described thus: Cell cycle arrest in human MCF7 cells assessed as accumulation at G0/G1 phase at 15 uM after 12 hrs by propidium iodide staining-based flow cytometric analysis (reference value: 57.34 +/- 1.64%). The data set is classed as functional.
Data set [11] relates to MCF7. Description: Induction of apoptosis in human MCF7 cells assessed as cell death at 5 uM after 24 hrs by TUNEL analysis (reference value: 9.28 +/- 1.71%). The data set is classed as functional.
The subject of data set [12] is MCF7. Description: Induction of apoptosis in human MCF7 cells assessed as cell death at 10 uM after 24 hrs by TUNEL analysis (reference value: 9.82 +/- 2.62%). It is filed as functional.
Data set [13] concerns MCF7. Description: Induction of apoptosis in human MCF7 cells assessed as cell death at 15 uM after 24 hrs by TUNEL analysis (reference value: 5.13 +/- 4.32%). It is filed as functional.
In data set [14] the test system is MCF7. Description: Cell cycle arrest in human MCF7 cells assessed as accumulation at S phase at 15 uM after 12 hrs by propidium iodide staining-based flow cytometric analysis (reference value: 17.07 +/- 4.00%). It is filed as functional.
Data set [15] has as its system MCF7. The data set can be described thus: Cell cycle arrest in human MCF7 cells assessed as accumulation at subG1 phase at 15 uM after 24 hrs by propidium iodide staining-based flow cytometric analysis (reference value: 2.93 +/- 0.54%). The data set is classed as functional.
For data set [16], the system named is MCF7. Description: Cell cycle arrest in human MCF7 cells assessed as accumulation at G0/G1 phase at 15 uM after 4 hrs by propidium iodide staining-based flow cytometric analysis (reference value: 49.38 +/- 4.74%). The data set is classed as functional.
Data set [17] has as its system MCF7. Description: Cell cycle arrest in human MCF7 cells assessed as accumulation at G2/M phase at 15 uM after 12 hrs by propidium iodide staining-based flow cytometric analysis (reference value: 22.11 +/- 3.86%). It is filed as functional.
In data set [18] the test system is MCF7. Description: Cell cycle arrest in human MCF7 cells assessed as accumulation at S phase at 15 uM after 24 hrs by propidium iodide staining-based flow cytometric analysis (reference value: 12.39 +/- 1.54%). The data set is classed as functional.
Data set [19] relates to MCF7. Description: Cell cycle arrest in human MCF7 cells assessed as accumulation at G2/M phase at 15 uM after 24 hrs by propidium iodide staining-based flow cytometric analysis (reference value: 32.37 +/- 7.73%). The data set is classed as functional.
Data set [20] deals with MCF7. The data set can be described thus: Cell cycle arrest in human MCF7 cells assessed as accumulation at G0/G1 phase at 15 uM after 24 hrs by propidium iodide staining-based flow cytometric analysis (reference value: 51.83 +/- 5.64%). The data set is classed as functional.
For another data set, the system named is CCRF-CEM. Description: Cytotoxicity against human CCRF-CEM cells after 72 hrs by MTT assay. It is filed as functional. Particulars: for CC50: read-out: LC50 (the source's name). The method, boiled down: (§1)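 MTT read-out after 72 h exposure at 37 °C in humidified 5% CO2, with five concentrations between 0.01 and 100. GI50 is 50% growth reduction versus untreated controls, TGI is complete growth inhibition, and LC50 is the concentration killing 50% of cells. Minimum three independent experiments.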
In general terms: Tetrazolium dyes change colour on reduction, which living cells bring about.

For another data set, the system named is HT-29. The data set can be described thus: Cytotoxicity against human HT-29 cells after 72 hrs by MTT assay. It is filed as functional. As to conditions: HT-29, 72 h; for CC50: read-out: LC50 (the source's name). The method in brief:
as §1

A short description of data set [21]: Cytotoxicity against human 184B5 cells after 72 hrs by MTT assay. Particulars: for GI50 at 72 h: 184B5 cells; for LC50 / TGI: 184b5, 72 h. The data set is classed as cell-based. The method, boiled down: as §1
Data set [22] can be described thus: Cytotoxicity against human HTB-54 cells after 72 hrs by MTT assay. It is filed as functional. Particulars: HTB-54, 72 h; for CC50: read-out: LC50 (the source's name). The method, boiled down:
as §1

In data set [23] the test system is MCF7. Description: Selectivity ratio of GI50 for human 184B5 cells to GI50 for human MCF7 cells. The method, boiled down: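 Selectivity ratio is GI50 on non-tumoral 184B5 mammary cells divided by GI50 on MCF-7. Both come from the 72 h MTT assay. Ratio 3–6 means moderate selectivity, >6 high, and otherwise non-selective.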
In data set [24] the test system is MCF7. The data set can be described thus: Cytotoxicity against human MCF7 cells after 72 hrs by MTT assay. As to conditions: MCF7, 72 h. It is filed as functional. The method in brief:
as §1

Data set [25] in a line: Cytotoxicity against human BEAS2B cells after 72 hrs by MTT assay. It is filed as cell-based, BEAS-2B. The method in brief: as §1

For the compound `CC[C@@]1(O)C(=O)OCc2c1cc1n(c2=O)Cc2cc3ccccc3nc2-1` [CAMPTOTHECIN], the Activity with MCF7 [1] is listed as 6.71%; with MCF7 [2] it was 17.42%; with MCF7 [3], 23.38%; with MCF7 [4], 3.06%; in the data set with MCF7 [5], 5.39%; in the data set with MCF7 [6], 18.36%. The Activity in the data set with MCF7 [7] came out at 17.59%; with MCF7 [8] it was 46.12%; with MCF7 [9], 11.36%; in the data set with MCF7 [10], 59.5%; with MCF7 [11], 13.42%; in the data set with MCF7 [12], 18.67%. The Activity in the data set on MCF7 [13] was 21.21%; in the data set with MCF7 [14], 16.24%; with MCF7 [15], 3.05%; in the data set with MCF7 [16], 47.24%; with MCF7 [17], 20.21%; with MCF7 [18], 15.27%. Moreover, the Activity in the data set with MCF7 [19] came to 20.25%; in the data set on MCF7 [20] it was 58.52%.

For orientation: GI50 means the concentration at which growth is held to half of that of the control. A high value points to less potent growth inhibition. Broadly, the TGI is the concentration giving total growth inhibition. A word on the LC50: it is the concentration that kills 50% of the test population. Turning to `C[Se]c1nc([Se]C)c2ccccc2n1`, the GI50 in the data set on CCRF-CEM came out at 31.2 µM; in the data set on HT-29, 7.46 µM; in data set [22], 26.6 µM; in the data set with MCF7 [24] it was 5.97 µM. Besides, the concentration for total growth inhibition (TGI) in the data set with CCRF-CEM is 54.9 µM; with HT-29, 33.8 µM; in [21] it was over 100 µM; in [22], 84.2 µM; in the data set on MCF7 [24], 50.7 µM. In addition, the figures for the CC50 (in the data set on CCRF-CEM; in the data set with HT-29; in data set [22]) were 78.5 µM, 76.8 µM and over 100 µM, respectively. For the same compound, the 50% growth inhibitory concentration (GI50) at 72 h in [21] came out at 71.5 µM. The LC50 (in data set [21]; in the data set with MCF7 [24]) was over 100 µM each time. Besides, the RatioGI50 in the data set with MCF7 [23] was found to be 12.

As for `CCCCCSc1nc(O)c2ccccc2n1`, the concentration for 50% growth inhibition (GI50) in the data set with CCRF-CEM was determined as 52.1 µM; in the data set with HT-29, 74.6 µM; in [22], 30.4 µM; in the data set with MCF7 [24], 7.82 µM. Besides, the TGI in the data set with CCRF-CEM is 86 µM; in the data set with HT-29 it was over 100 µM; in data set [21], over 100 µM; in data set [22], over 100 µM; in [25] (beas-2b, 72 h) it was over 100 µM; in the data set on MCF7 [24], 81.4 µM. In addition, the CC50 (in the data set on CCRF-CEM; with HT-29; in [22]) was over 100 µM in each case. In addition, the GI50 at 72 h is over 100 µM in [21] and 51.4 µM in data set [25] (BEAS2B cells). Also, the LC50 in [21] was over 100 µM; in data set [25] (beas-2b, 72 h) it was over 100 µM; in the data set with MCF7 [24], over 100 µM. Moreover, the RatioGI50 in the data set on MCF7 [23] is over 12.
